Results reported in the EternaBench riboswitch data.

System: MS2 coat protein
Assay: apparent Kd, MS2 coat protein; higher = weaker binding; RNA-MaP array; FMN 200 µM where present
Procedure, shortened: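 Green signal from SNAP-549-labelled MS2 coat protein was normalised to red-channel RNA signal and to the median Fmax of control clusters. The protein was titrated from 0.7 or 1.5 nM, doubling to 3 µM, without and then with constant ligand, over designs transcribed by stalled E. coli RNA polymerase on Illumina sequencing-chip clusters, in 100 mM Tris-HCl pH 7.5, 80 mM KCl, 4 mM MgCl2, BSA, DTT, yeast tRNA and Tween-20. The apparent Kd is the median of filtered per-cluster binding-curve fits.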

[1] = designed as: OFF switch for flavin mononucleotide, no ligand
[2] = ligand present: flavin mononucleotide, designed as: OFF switch for flavin mononucleotide
[3] = designed as: ON switch for flavin mononucleotide, no ligand
[4] = ligand present: flavin mononucleotide, designed as: ON switch for flavin mononucleotide

Sequence	apparent Kd [1]	apparent Kd [2]	apparent Kd [3]	apparent Kd [4]
CUUUUGUGAGGAUAUCUGUAGUAAAAAAAUAAAAUUACUACUGAGAAGGCACAUGAGGAUCACCCAUGUUCCUC	39.6 nM	181 nM	–	–
GUAUGACAAAGUCAUACCGCUCUGACAUGAGGAUCACCCAUGUAGGAUAUAUUAAUCAAAGAUUAAUAGAAGGACAUGUUUCUU	35.3 nM	79.3 nM	–	–
CGGUGUCAUGUAAGGAUAUCGCAUCCCAGCGGAUACGAGAAGGUACAUGAGGAUCACCCAUGUACGAUAAAAUA	14.3 nM	17.5 nM	–	–
CUGAGUAGUCAGGAUAUGCUGUACAAAAGUACAGCAGAAGGGAUUACAUGAGGAUCACCCAUGUUUUCUUCAUG	56.1 nM	137 nM	–	–
UGUCGGAGCAGAGGAUAUUACAUGAGGAUCACCCAUGUAUGAACCAAUAGCUGGAAACAGCAAUGUAAGAAGGCUGUUCCGACA	11.9 nM	134 nM	–	–
UGAGCCUCGUGAGGAUAUACAUGAGGAUCACCCAUGUAAAUGGAAUAACGGAGGAAACUCCGAAUGUAGAAGGCACGAGGCUCA	81.3 nM	840 nM	–	–
GGCAAUAUGUAGGAUAUCGUAUCGGAAACGAUACGAGAAGGGCAAACAUGAGGAUCACCCAUGUUCCUUAAGCC	15 nM	17.4 nM	–	–
AGCUAGUCAGGAUAUACGAGAACGAACGAAGCAGUGAAGGGACAUGAGGAUCACCCAUGUAGAAGGGACUAGCA	36 nM	82.6 nM	–	–
AUAUUAAUAGUAAGGAUAUGCGUGUAUGUAGUUAUGCAGAAGGUACAUGAGGAUCACCCAUGUAUUAAUGUGUA	14.2 nM	15.4 nM	–	–
GGUAAGAAGUGCGUGAGCUACUUGAGAAGGCGACAUGAGGAUCACCCAUGUCUGUUCCUCAAGUUCGAGGAUAUCAGGUAGUUG	7.42 nM	9.06 nM	–	–
UUUUUAUAACAAGGAUAUACUAAACAUGAGGAUCACCCAUGUAAUAUUAUGAGUGAGAGAGAGAAGUAGAAGGUGUAUUAUUUU	96 nM	120 nM	–	–
GGGCCGUAGUAGAAGGGAUAUACGAUAGGUAUAUCAGGAUAUACAUGAGGAUCACCCAUGUUCUUACAGUGAUAGUCCUCCCUA	28.4 nM	65.8 nM	–	–
CCGUAGAUGGGACAGGAUAUGACUGUCGUCACAUGAGGAUCACCCAUGUCCCGGCAAUGCCACCGUUAGAAGGGUCCCGUCUCGG	–	–	14.4 nM	15 nM
GCUGCAUAGGCAGGAUAUGCAACAAUUAGAAUAAAAUAUAACUAAUUGACAUGAGGAUCACCCAUGUAGAAGGGCCUGUGCAGU	21.1 nM	19.6 nM	–	–
GUGUACAGAGGAUAUACAUAAGCUAGGAAACUAGCAACUUCACAUGAGGAUCACCCAUGUAGAAGGCUGUACAC	13.9 nM	17.8 nM	–	–
GAUUUCGCAUGAGGAUAUGCUCCCGUUUCGGGAGCAGAAGGCAUGUCAUUAGACAUGAGGAUCACCCAUGUAGUUAAGAUUGAA	–	–	378 nM	15.7 nM
UAGGAUCAACGAGGAUAUAAUAGGUUCAAUUUUUUAUAUUGUUUACAUGAGGAUCACCCAUGUUAUUAGAAGGCGUAUGGGAUU	–	–	53.5 nM	36.9 nM
AAUUGGAUCCAGAAGGCAUGGACGACCCGUCACAUUAACAUGAGGAUCACCCAUGUAAAAAUACAUGAGGAUAUGGAUCCUAAA	–	–	41.3 nM	7.43 nM
UGUAUGUAGGCAGGAUAUACAUGAAUAUAUAUGAUGUAGUAUGAUGUAACAUGAGGAUCACCCAUGUAGAAGGGCCAGUGUAUA	102 nM	164 nM	–	–
GUAUCAUACCAAGGAUAUUUAGGACUUGUGUAGACAUGAGGAUCACCCAUGUGGCGUUAGUCACGGGAGAAGGUGGUAUGAUAC	–	–	78.5 nM	18.8 nM
GCGUGACAUGAGGAUCACCCAUGUGAGGAUAUCUGGAUAAUUUUUAUUUUAGAUAUCCAGAGAAGGCACAUGCU	63.8 nM	156 nM	–	–
AGCAGACGAGGAUAUAGAUUUAAGUACAUGAGGAUCACCCAUGUACACAUGUAUUUAGAUUUAGAAGGCGUCUGCU	666 nM	664 nM	–	–
AUUAUACAUGAGGAUCACCCAUGUAAUUAAUUAAUUAAGAUCUAGGAUAUCAGCUCGAUUAGAGCUGAGAAGGAGAUCACAUGU	–	–	29.9 nM	18.7 nM
